Experimental data reported in ChEMBL document CHEMBL4196022, “Alkynyl-containing phenylthiazoles: Systemically active antibacterial agents effective against methicillin-resistant Staphylococcus aureus (MRSA)” (Eur J Med Chem, 2018).
pEC50: −log10 of the molar value. Converted amounts (≈) assume the structure as drawn. The source made the active and inactive calls. The rule behind the calls is not given here.

Tests used:
Staphylococcus aureus [1] = test: Antibacterial activity against methicillin-resistant Staphylococcus aureus NRS107 after 20 hrs by broth microdilution assay; assay type: functional; settings: NRS107, 20 h
Method in brief: (§1)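 Broth microdilution per CLSI in cation-adjusted Mueller Hinton broth. Compounds serially diluted, in triplicate. Incubation at 37 °C for at least 20 hours. MIC taken as the lowest concentration with no visible bacterial growth.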

Staphylococcus aureus [2] = test: Bactericidal activity against methicillin-resistant Staphylococcus aureus USA300 up to 18 hrs by broth microdilution assay; assay type: functional; settings: USA300, 18 h, read-out: MBC99.9
Staphylococcus aureus [3] = test: Antibacterial activity against methicillin-resistant Staphylococcus aureus NRS119 after 20 hrs by broth microdilution assay; assay type: functional; settings: NRS119, 20 h; method in brief: as §1
Staphylococcus aureus [4] = test: Bactericidal activity against methicillin-resistant Staphylococcus aureus NRS119 up to 18 hrs by broth microdilution assay; assay type: functional; settings: NRS119, 18 h, read-out: MBC99.9
Staphylococcus aureus [5] = test: Antibacterial activity against methicillin-resistant Staphylococcus aureus NRS123 (USA400) after 20 hrs by broth microdilution assay; assay type: functional; method in brief: as §1
Staphylococcus aureus [6] = test: Bactericidal activity against methicillin resistant Staphylococcus aureus NRS123 (USA400) up to 18 hrs by broth microdilution assay; assay type: functional; settings: read-out: MBC99.9
Staphylococcus aureus [7] = test: Antibacterial activity against vancomycin-resistant Staphylococcus aureus VRS10 after 20 hrs by broth microdilution assay; assay type: functional; settings: VRS10, 20 h; method in brief: as §1
Staphylococcus aureus [8] = test: Bactericidal activity against methicillin resistant vancomycin-resistant Staphylococcus aureus VRS10 up to 18 hrs by broth microdilution assay; assay type: functional; settings: VRS10, 18 h, read-out: MBC99.9
Staphylococcus aureus [9] = test: Antibacterial activity against vancomycin-resistant Staphylococcus aureus VRS11a after 20 hrs by broth microdilution assay; assay type: functional; method in brief: as §1
Staphylococcus aureus [10] = test: Bactericidal activity against methicillin resistant vancomycin-resistant Staphylococcus aureus VRS11a up to 18 hrs by broth microdilution assay; assay type: functional; settings: read-out: MBC99.9
Staphylococcus aureus [11] = test: Antibacterial activity against vancomycin-resistant Staphylococcus aureus VRS12 after 20 hrs by broth microdilution assay; assay type: functional; settings: VRS12, 20 h; method in brief: as §1
Staphylococcus aureus [12] = test: Bactericidal activity against methicillin resistant vancomycin-resistant Staphylococcus aureus VRS12 up to 18 hrs by broth microdilution assay; assay type: functional; settings: VRS12, 18 h, read-out: MBC99.9
Method in brief: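 MBC set up from the MIC plates. Aliquots from wells with no growth spotted onto tryptic soy agar and incubated at 37 °C for at least 18 hours. MBC taken as the lowest concentration giving 99.9% inhibition of bacterial growth.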

Staphylococcus aureus [13] = test: Potency index, ratio of vancomycin MIC to compound MIC for antibacterial activity against vancomycin-resistant Staphylococcus aureus VRS10; assay type: functional
Staphylococcus aureus [14] = test: Potency index, ratio of vancomycin MIC to compound MIC for antibacterial activity against vancomycin-resistant Staphylococcus aureus VRS11a; assay type: functional
Staphylococcus aureus [15] = test: Potency index, ratio of vancomycin MIC to compound MIC for antibacterial activity against vancomycin-resistant Staphylococcus aureus VRS12; assay type: functional
Staphylococcus aureus [16] = test: Ratio of MBC to MIC for methicillin-resistant Staphylococcus aureus USA300; assay type: functional
Method in brief: (§2)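 MBC/MIC ratio. […] MBC by plating no-growth wells onto tryptic soy agar at 37 °C for at least 18 h; taken as the concentration giving 99.9% growth inhibition.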

Staphylococcus aureus [17] = test: Ratio of MBC to MIC for methicillin-resistant Staphylococcus aureus NRS107; assay type: functional; method in brief: as §2
Staphylococcus aureus [18] = test: Ratio of MBC to MIC for methicillin-resistant Staphylococcus aureus NRS119; assay type: functional; method in brief: as §2
Staphylococcus aureus [19] = test: Ratio of MBC to MIC for methicillin-resistant Staphylococcus aureus NRS123 (USA400); assay type: functional; method in brief: as §2
Staphylococcus aureus [20] = test: Ratio of MBC to MIC for vancomycin-resistant Staphylococcus aureus VRS10; assay type: functional; method in brief: as §2
Staphylococcus aureus [21] = test: Ratio of MBC to MIC for vancomycin-resistant Staphylococcus aureus VRS11a; assay type: functional; method in brief: as §2
Staphylococcus aureus [22] = test: Ratio of MBC to MIC for vancomycin-resistant Staphylococcus aureus VRS12; assay type: functional; method in brief: as §2
Staphylococcus aureus [23] = test: Bactericidal activity against methicillin-resistant Staphylococcus aureus NRS123 (USA400) at 4 times MIC after 24 hrs by time kill assay; assay type: functional, organism-based
J774 = test: Cytotoxicity against mouse J774 cells assessed as reduction in cell viability up to 16 ug/ml after 24 hrs by MTS assay; assay type: cell-based; settings: j774, 24 h
Method in brief: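 J774 murine macrophages were grown in DMEM with 10% FBS at 37 °C, 5% CO2. Compounds were tested at 8, 16 and 32 μg/mL in triplicate for 24 h, with a DMSO-matched control. MTS was added for 4 h and absorbance read at 490 nm. Viability is given as % of DMSO control (mean ± SD); Student t-test with Holm-Sidak test.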

Staphylococcus aureus [24] = test: Antibacterial activity against methicillin-resistant Staphylococcus aureus NRS123 (USA400) infected in mouse J774 cells at 16 ug/ml after 24 hrs; assay type: functional, organism-based
Method in brief: (§3)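 J774 macrophages grown in DMEM with 10% FBS at 37 °C, 5% CO2. Infected with USA400 at MOI ~100:1 for 1 h, then washed with gentamicin 50 μg/mL. Treated in triplicate wells for 24 h, washed with gentamicin again and lysed with 0.1% Triton X-100. Lysate plated on tryptic soy agar for 18–22 h; CFU/mL counted.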

HRT-18 cell line = test: Cytotoxicity against human HRT18 cells assessed as reduction in cell viability up to 32 ug/ml after 2 hrs by MTS assay; assay type: cell-based; settings: hrt-18, 2 h
[25] = Selectivity index, ratio of toxic concentration for human HRT18 cells to MIC for methicillin-resistant Staphylococcus aureus; assay type: toxicity; settings: read-out: Selectivity Index
Staphylococcus aureus [26] = test: Antibacterial activity against methicillin-resistant Staphylococcus aureus USA300 infected in Caenorhabditis elegans AU37 assessed as reduction in bacterial burden at 20 ug/ml after 18 hrs relative to control; assay type: functional; set-up: scale not given: the % may be the effect or the level left
Method in brief: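 L4-stage C. elegans AU37 infected on USA300 lawns for 6 h and washed with M9 buffer. 25–30 worms per well exposed to 20 μg/mL for 18 h, in triplicate. Worms then lysed and plated on TSA with 5 μg/mL nalidixic acid for 17 h at 37 °C. CFU per worm expressed as % reduction versus PBS.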

Staphylococcus aureus [27] = test: Antibacterial activity against methicillin-resistant Staphylococcus aureus USA300 in Balb/c mouse skin infection model assessed as reduction in bacterial burden in wounded skin area at 2% administered topically twice daily for 5 consecutive days measured 12 hrs post last dose relative to control; assay type: functional; set-up: scale not given: the % may be the effect or the level left
Method in brief: (§4)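 Female Balb/c mice, 8 weeks old, n=5 per group. Intradermal injection of 40 μL of 1.32×10^9 CFU/mL USA300; a wound formed by ~66 h. Treated topically with a 2% suspension in petroleum jelly twice daily for 5 days; the vehicle group served as control. Wounds excised 12 h after the last dose, homogenized in PBS and plated on mannitol salt agar; sites also observed for redness and swelling.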

Staphylococcus aureus [28] = test: Bactericidal activity against methicillin-resistant Staphylococcus aureus USA300 at 4 times MIC after 24 hrs by time kill assay; assay type: functional, organism-based
Mus musculus [29] = test: Induction of inflammation in Balb/c mouse infected with methicillin-resistant Staphylococcus aureus USA300 assessed as redness around wounded skin area at 2% administered topically twice daily for 5 consecutive days measured 12 hrs post last dose relative to control; assay type: organism-based; settings: in vivo, topical_or_ocular; method in brief: as §4
Mus musculus [30] = test: Induction of inflammation in Balb/c mouse infected with methicillin-resistant Staphylococcus aureus USA300 assessed as swelling around wounded skin area at 2% administered topically twice daily for 5 consecutive days measured 12 hrs post last dose; assay type: organism-based; settings: in vivo, topical_or_ocular; method in brief: as §4
Mus musculus [31] = test: Toxicity in wounded skin area of Balb/c mouse infected with methicillin-resistant Staphylococcus aureus USA300 at 2% administered topically twice daily for 5 consecutive days measured 12 hrs post last dose; assay type: organism-based; settings: in vivo, topical_or_ocular; method in brief: as §4
Staphylococcus aureus [32] = test: Antibacterial activity against methicillin-resistant Staphylococcus aureus NRS123 (USA400) infected in mouse J774 cells at 4 ug/ml after 24 hrs; assay type: functional, organism-based; method in brief: as §3
[33] = Induction of proton motive force collapse in Escherichia coli inverted membrane vesicle in presence of ATP-driven PMF generation system by ACMA-based fluorescence assay; assay type: functional, cell membranes
Method in brief: (§5)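 E. coli inverted membrane vesicles had proton motive force generated either by ATP or by succinate/O2. PMF collapse was followed as a dose response to give EC50, with CCCP as the reference uncoupler.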

[34] = Induction of proton motive force collapse in Escherichia coli inverted membrane vesicle in presence of succinate/O2-driven PMF generation system by ACMA-based fluorescence assay; assay type: functional, cell membranes; method in brief: as §5

CCCCCC#Cc1ccc(-c2nc(C)c(/C(C)=N/NC(=N)N)s2)cc1
MIC (Staphylococcus aureus [1]): 2 µg/mL (≈ 5.44 µM)
MBC (Staphylococcus aureus [2]): 4 µg/mL (≈ 10.9 µM)
MIC (Staphylococcus aureus [3]): 2 µg/mL (≈ 5.44 µM)
MBC (Staphylococcus aureus [4]): 2 µg/mL (≈ 5.44 µM)
MIC (Staphylococcus aureus [5]): 2 µg/mL (≈ 5.44 µM)
MBC (Staphylococcus aureus [6]): 2 µg/mL (≈ 5.44 µM)
MIC (Staphylococcus aureus [7]): 2 µg/mL (≈ 5.44 µM)
MBC (Staphylococcus aureus [8]): 2 µg/mL (≈ 5.44 µM)
MIC (Staphylococcus aureus [9]): 1 µg/mL (≈ 2.72 µM)
MBC (Staphylococcus aureus [10]): 2 µg/mL (≈ 5.44 µM)
MIC (Staphylococcus aureus [11]): 2 µg/mL (≈ 5.44 µM)
MBC (Staphylococcus aureus [12]): 2 µg/mL (≈ 5.44 µM)
Ratio (Staphylococcus aureus [13]): >100
Ratio (Staphylococcus aureus [14]): >100
Ratio (Staphylococcus aureus [15]): 8
Ratio (Staphylococcus aureus [16]): <=3
Ratio (Staphylococcus aureus [17]): <=3
Ratio (Staphylococcus aureus [18]): <=3
Ratio (Staphylococcus aureus [19]): <=3
Ratio (Staphylococcus aureus [20]): <=3
Ratio (Staphylococcus aureus [21]): <=3
Ratio (Staphylococcus aureus [22]): <=3
Activity (Staphylococcus aureus [23]): Active
Activity (J774): Non-Toxic
Activity (Staphylococcus aureus [24]): Active
Activity (HRT-18 cell line): Non-Toxic
selectivity ratio [25]: 7 to 31
Activity (Staphylococcus aureus [26]): 90%
Activity (Staphylococcus aureus [27]): 71%
Activity (Staphylococcus aureus [28]): Active
Activity (Mus musculus [29]): Non-Toxic
Activity (Mus musculus [30]): Non-Toxic
Activity (Mus musculus [31]): Non-Toxic

CN[C@H](CC(C)C)C(=O)N[C@H]1C(=O)N[C@@H](CC(N)=O)C(=O)N[C@H]2C(=O)N[C@H]3C(=O)N[C@H](C(=O)N[C@H](C(=O)O)c4cc(O)cc(O)c4-c4cc3ccc4O)[C@H](O)c3ccc(c(Cl)c3)Oc3cc2cc(c3O[C@@H]2O[C@H](CO)[C@@H](O)[C@H](O)[C@H]2O[C@H]2C[C@](C)(N)[C@H](O)[C@H](C)O2)Oc2ccc(cc2Cl)[C@H]1O [VANCOMYCIN]
MIC (Staphylococcus aureus [11]): 16 µg/mL (≈ 11 µM)
MBC (Staphylococcus aureus [12]): 256 µg/mL (≈ 177 µM)
Activity (Staphylococcus aureus [23]): Active
Activity (Staphylococcus aureus [32]): inactive
Activity (Staphylococcus aureus [26]): Active

N#CC(C#N)=NNc1cccc(Cl)c1 [CARBONYL CYANIDE M-CHLOROPHENYLHYDRAZONE]
pEC50 [33]: 6.33
pEC50 [34]: 6.68
